Consider 14 molecules from ChEMBL document CHEMBL1221407, “Anthraquinone, cyclopentanone, and naphthoquinone derivatives from the sea fan-derived fungi Fusarium spp. PSU-F14 and PSU-F135” (J Nat Prod, 2010).

One test relates to Plasmodium falciparum. Briefly: Antimalarial activity against multidrug-resistant Plasmodium falciparum K1 by microculture radioisotope technique. It is filed as functional, organism-based.
A further test deals with MCF7. Briefly: Cytotoxicity against human MCF7 cells. It counts as functional, cell-based. The method in brief: (§1)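 KB (oral human carcinoma) and MCF-7 (human breast cancer) cells; resazurin microplate assay.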
Another test concerns KB. The experiment in a line: Cytotoxicity against human KB cells. It counts as functional, cell-based. The method in brief:
as §1

For test [1], the system named is Mycobacterium tuberculosis. Briefly: Antimycobacterial activity against Mycobacterium tuberculosis H37Ra by green fluorescent protein-based fluorescent assay. It counts as functional.
Another test relates to Vero. Briefly: Cytotoxicity against african green monkey Vero cells. It is filed as cell-based, Chlorocebus sabaeus. The method in brief: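 Vero cells (African green monkey kidney fibroblasts), noncancerous; run in triplicate by the method of Hunt and co-workers.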
The next test concerns Nannizzia gypsea. The experiment in a line: Antimicrobial activity against Microsporum gypseum by colorimetric broth microdilution test. It is filed as functional. The method in brief:
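Colorimetric broth microdilution run to CLSI M38-A (broth dilution method for filamentous fungi) and Drummond and Waigh.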
Background: In broth dilution the organism is exposed to a series of concentrations in liquid medium.

Another test deals with Cryptococcus neoformans. The experiment in a line: Antimicrobial activity against Cryptococcus neoformans by colorimetric broth microdilution test. It counts as functional. In short, it runs like this: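 Colorimetric broth microdilution run to CLSI M27-A2 (reference broth dilution method for yeasts) and Drummond and Waigh.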
The mark [2] stands for this setting: Plasmodium falciparum, K1, read-out: IC50.
Setting [3] is: Homo sapiens, KB, read-out: IC50.
Where [4] appears, read: Chlorocebus sabaeus, Vero, read-out: IC50.

≈ marks a conversion by molar mass, not a printed value. Calls of active or inactive are those of the source. Some results are limits rather than exact numbers.

On to `COC1=CC(=O)c2c(O)c3c(c(O)c2C1=O)C[C@](C)(O)[C@H](O)[C@H]3O` [BOSTRYCIN], for which the IC50 – broadly, the midpoint of a concentration-inhibition curve – was 9.8 µM in the test with Plasmodium falciparum (setting [2]), 2.7 µM in the test on MCF7, 0.9 µM in the test on KB (setting [3]) and 4.2 µM in the test on Vero (setting [4]). In test [1], the MIC (usually the smallest concentration in the dilution series that meets the test's criterion for growth inhibition) was “inactive”.

As to `Cc1c2ccncc2c(C)c2c1[nH]c1ccccc12` [ELLIPTECINE], the IC50 in the test with KB (setting [3]) came to 1.1 µM; in the test with Vero (setting [4]), 4.47 µM.

Turning to `COC1=CC(=O)c2c(O)c3c(c(O)c2C1=O)CC(C)(O)OC3` (stereo not given) [FUSARUBIN], the IC50 result was “Not Active” in the test on Plasmodium falciparum, 9.8 µM with MCF7, 14 µM in the test on KB (setting [3]) and 79 µM with Vero (setting [4]). For the same molecule, the MIC in the test with Nannizzia gypsea and in the test with Cryptococcus neoformans was more than 200 µM throughout. Also, the MIC entry in test [1] was “inactive”.

Turning to `COC1=CC(=O)c2c(O)c3c(c(O)c2C1=O)C=C(C)OC3` [ANHYDROFUSARUBIN], the IC50 in the test with Plasmodium falciparum (setting [2]) was 14 µM; in the test with MCF7, 0.9 µM; in the test with KB (setting [3]), 2 µM; in the test with Vero (setting [4]) it was 58 µM. This molecule gave an MIC in test [1] of 87 µM (≈ 25.1 µg/mL).

For `COc1cc(O)c2c(c1O)[C@H](O)[C@H]1C[C@](C)(O)[C@H](O)[C@@H](O)[C@@H]1C2=O` [9ALPHA-HYDROXYHALOROSELLINIA A], the IC50 is 25 µM with Plasmodium falciparum (setting [2]), 6.2 µM with MCF7, 49 µM in the test with KB (setting [3]) and 54 µM in the test on Vero (setting [4]). 39 µM (≈ 13.3 µg/mL) was the least that counted as inhibitory in test [1] (MIC).

Regarding `COC1=CC(=O)c2c(cc3c(c2O)C[C@@H](O)[C@@](C)(O)C3)C1=O` [NIGROSPORIN B], the IC50 with Plasmodium falciparum (setting [2]) is 13 µM; in the test with MCF7, 5.4 µM; in the test on KB (setting [3]) it was 88 µM; with Vero (setting [4]), 29 µM. Besides, the MIC in test [1] was found to be 41 µM (≈ 12.5 µg/mL).

Take `COc1cc(O)c2c(c1O)[C@@H](O)[C@@H](CC(C)=O)[C@@H](CO)C2=O` [FUSARNAPHTHOQUINONE A]: the IC50 entry with Plasmodium falciparum was “Not Active”; with MCF7 it was 22 µM; in the test on KB (setting [3]), 130 µM; with Vero (vero) it was “Not Active”. In addition, in test [1], the MIC result was “inactive”.

`COc1cc(O)c2c(c1O)[C@H](O)[C@H]1C[C@](C)(O)[C@H](O)C[C@@H]1C2=O`: the IC50 entry is “Not Active” with Plasmodium falciparum, 15 µM in the test with MCF7, 19 µM with KB (setting [3]) and 57 µM in the test on Vero (setting [4]). Besides, the MIC result in test [1] was “inactive”.

Take `COc1cccc2c1C(=O)c1c(O)c3c(c(O)c1C2=O)C[C@@](O)(C(=O)CO)C[C@@H]3O[C@H]1C[C@H](N)[C@H](O)[C@H](C)O1` [DOXORUBICIN]: the figures for the IC50 with MCF7 and in the test on KB (setting [3]) were 2.18 µM and 0.33 µM, respectively.

As for `C[C@H]1[C@@H](O)O[C@@H]2O[C@@]3(C)CC[C@H]4[C@H](C)CC[C@@H]1[C@@]24OO3` [ARTENIMOL], in the test with Plasmodium falciparum (setting [2]), the IC50 was 0.004 µM.

Regarding `CO[C@@H]1CC(=O)c2c(O)c(C)c3cc(C)oc3c2[C@@H]1O` [FUSARNAPHTHOQUINONE B], the MIC with Nannizzia gypsea and in the test with Cryptococcus neoformans was more than 200 µM throughout.

As to `COc1cc(O)c2c(c1O)C(=O)c1cc(C)ccc1C2=O` [AUSTROCORTIRUBIN], the IC50 entry with Plasmodium falciparum is “Not Active”; with MCF7, 6.3 µM; in the test on KB (kb) it was “Not Active”; with Vero (vero), “Not Active”. The MIC entry in test [1] is “inactive”.

As for `COC1=CC(=O)c2c(O)c(C)c(CC(C)=O)c(O)c2C1=O` [JAVANICIN], the half-maximal inhibitory concentration (IC50) in the test with Plasmodium falciparum (setting [2]) was found to be 12 µM; with MCF7, 13 µM; with KB (setting [3]), 5.7 µM; in the test on Vero (setting [4]) it was 170 µM. Besides, in test [1], the MIC entry is “inactive”.

`NNC(=O)c1ccncc1` [ISONIAZID] came in with an MIC in test [1] of 0.17 µM (≈ 0.0233 µg/mL).
